Screens as filed in PubChem BioAssay.
DDE Tn7 FP inh: inhibitors of Tn7 peptide binding to fibrin DD(E), primary screen, biochemical, fluorescence polarization, human fibrin, Tn7 probe; FP displacement of FITC-Tn7 peptide from fibrin DD(E); 0% = median of compound wells per plate; 370,000 compounds, 0.13% hits; inhibition, % at 8.3 µM; AID 720508, 2013;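 active means inhibition above the mean of compounds falling within the control limits plus 3 SD of them, cut at about 14% in these data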;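 further: 0% = plate median of compound wells and 100% = 10 µM Aha-Tn7 peptide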
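Assay system: human fibrin DD(E) protein / Input: 2 µM fibrin DD(E) / Benchmarks: high control of 10 µM Aha-Tn7 peptide / Measured by: fluorescence polarization of the labelled Tn7 tracer / Medium: Tris buffer with calcium and detergent, pH 7.8 / Timing: 10 min compound pre-incubation, 3 h probe incubation at room temperature / Repeats: one replicate per compound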
ABCB1 block: ABCB1 efflux pump inhibitors, primary screen, cell-based, multiplex, flow cytometry, ABCG2 counter-screen | ATP-dependent translocase ABCB1 (Homo sapiens), P08183 | CCRF-Adr cells, JC-1 efflux | inhibition, % at 6.6 µM | 190,000 compounds, 0.067% hits | AID 1326, 2008; in the data active means inhibition above about 40%;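 further: 0% = vehicle and 100% = reference inhibitor; higher value means more JC-1 retained so stronger ABCB1 efflux block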
Target sequence (P08183 whole entry, looked up): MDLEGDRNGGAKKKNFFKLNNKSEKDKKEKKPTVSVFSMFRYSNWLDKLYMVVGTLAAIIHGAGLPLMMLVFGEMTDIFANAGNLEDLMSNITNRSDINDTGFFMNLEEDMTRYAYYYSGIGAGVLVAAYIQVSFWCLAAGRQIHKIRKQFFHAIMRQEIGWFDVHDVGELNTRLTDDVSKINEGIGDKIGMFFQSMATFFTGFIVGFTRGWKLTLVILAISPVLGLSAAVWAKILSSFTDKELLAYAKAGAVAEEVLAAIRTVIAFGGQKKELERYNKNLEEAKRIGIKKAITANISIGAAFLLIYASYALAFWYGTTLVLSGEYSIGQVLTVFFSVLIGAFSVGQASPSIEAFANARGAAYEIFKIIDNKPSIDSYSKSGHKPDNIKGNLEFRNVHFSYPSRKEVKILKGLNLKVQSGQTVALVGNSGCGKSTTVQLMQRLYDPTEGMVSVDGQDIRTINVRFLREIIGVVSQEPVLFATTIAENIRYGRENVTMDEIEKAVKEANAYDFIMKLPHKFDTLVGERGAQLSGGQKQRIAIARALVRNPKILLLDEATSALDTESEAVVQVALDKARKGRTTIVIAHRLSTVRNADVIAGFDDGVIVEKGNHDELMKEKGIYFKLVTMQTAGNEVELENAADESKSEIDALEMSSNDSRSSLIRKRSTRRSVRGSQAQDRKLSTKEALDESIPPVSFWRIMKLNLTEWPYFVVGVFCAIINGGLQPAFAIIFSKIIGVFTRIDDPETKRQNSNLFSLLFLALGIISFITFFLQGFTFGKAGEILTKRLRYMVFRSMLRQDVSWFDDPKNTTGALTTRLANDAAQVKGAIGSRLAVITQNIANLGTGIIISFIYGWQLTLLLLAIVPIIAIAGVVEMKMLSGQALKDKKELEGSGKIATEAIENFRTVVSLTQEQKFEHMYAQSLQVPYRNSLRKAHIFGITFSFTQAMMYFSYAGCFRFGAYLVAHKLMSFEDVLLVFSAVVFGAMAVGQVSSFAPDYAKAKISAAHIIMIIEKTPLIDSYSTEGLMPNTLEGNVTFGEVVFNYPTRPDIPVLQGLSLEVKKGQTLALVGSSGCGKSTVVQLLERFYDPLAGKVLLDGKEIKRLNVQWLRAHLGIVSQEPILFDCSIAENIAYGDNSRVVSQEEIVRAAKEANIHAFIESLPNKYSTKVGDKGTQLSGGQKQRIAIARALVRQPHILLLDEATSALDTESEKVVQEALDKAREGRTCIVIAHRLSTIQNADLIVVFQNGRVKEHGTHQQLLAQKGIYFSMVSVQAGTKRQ
ABCG2 block: ABCG2 efflux pump inhibitors, primary screen, multiplex with ABCB1, IgMXP3 cells, flow cytometry. Broad substrate specificity ATP-binding cassette transporter ABCG2 (Homo sapiens), Q9UNQ0. JC-1 efflux. inhibition, % at 6.6 µM. 190,000 compounds, 0.1% hits. AID 1325, 2008;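 active means inhibition above 80%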;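 further: 0% = DMSO and 100% = nicardipine control wells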
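Measure – % inhibition of efflux relative to nicardipine and DMSO · Test system – ABCG2 IgMXP3 and barcoded ABCB1 CCRF-Adr cell mix · Control set – nicardipine as high control, DMSO as low control · Compound – one concentration, 6.6 µM final · Signal – flow cytometry of retained JC-1 fluorescence · Timing – 10 min exposure at 25 °C with rotation, no wash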
Insulin prom up: insulin promoter activators in MIN6 cells, imaging, high-content screening, mouse beta cells; 190,000 compounds, 0.3% hits; MIN6 insulin promoter-GFP reporter; hits give high values; AID 1625, 2009; z-score at 5 µM;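 active means z-score above 3 at 5 µM with at least 500 cells counted in the well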
DDE Tn6 FP inh: inhibitors of Tn6 peptide binding to fibrin DD(E), primary screen, biochemical, fluorescence polarization, human fibrin, Tn6 probe; Fibrinogen beta chain (Homo sapiens), P02675; Fibrin DD(E) TRITC-Tn6 fluorescence polarization displacement; inhibition, % at 8.3 µM; 370,000 compounds, 0.21% hits; AID 720509, 2013;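 active means inhibition above a per-campaign cutoff: mean of compounds within control limits plus 3 SD, cut at about 15% in these data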;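 further: 0% = median of all compound wells on the plate and 100% = blocking peptide control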
GRK2 aptamer HTS: compounds blocking aptamer binding on GRK2 – biochemical, human GRK2, bead flow cytometry, HTS, primary screen; Beta-adrenergic receptor kinase 1 (Homo sapiens), P25098; FAM-aptamer displacement from GRK2; inhibition of aptamer binding, % at 10 µM; 330,000 compounds, 0.59% hits; AID 488847, 2010;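 active means inhibition of aptamer binding above 40%, roughly 3 SD of noise, on plates passing a quality check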;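 further: median bead fluorescence of bound FAM aptamer so fluorescent compounds give negative values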
ABCB1 confirm: ABCB1 efflux pump inhibitors, confirmation, cell-based, single point, ABCG2 counter-screen | shares compounds with ABCG2 block | CCRF-Adr cells, JC-1 efflux, flow cytometry | inhibition, % at 6.6 µM | 270 compounds, 7% hits;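 active means inhibition of pump activity above 50%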;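 further: 0% = DMSO and 100% = nicardipine full pump inhibition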
ABCG2 confirm: ABCG2 efflux pump inhibitors, confirmation, single point, IgMXP3 cells, ABCB1 counter-screen paired | shares compounds with ABCG2 block | inhibition, % at 6.6 µM | JC-1 efflux, flow cytometry | 270 compounds, 6% hits;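 active means inhibition above 50%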;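 further: 0% = DMSO wells and 100% = nicardipine pump inhibitor wells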
IgMXP3 fluor: compound autofluorescence in ABCG2-expressing IgMXP3 cells, confirmation, artefact control for ABC transporter inhibitor project, cell-based, 488/530 nm, flow cytometry; compound autofluorescence 488/530 nm; hits give high values; AID 1480, 2009; fluorescence at 6.6 µM; 270 compounds, 30% hits; shares compounds with ABCG2 block;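 active means fluorescence in ABCG2-expressing cells above the plate's control-well mean plus 3 SD, cut at about 15 in these data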;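 further: median cell fluorescence with compound minus that of DMSO-treated control cells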
CCRF-Adr fluor: compound autofluorescence in ABCB1-expressing CCRF-Adr cells, confirmation, artefact control for ABC transporter inhibitor project, cell-based, 488/530 nm, flow cytometry | shares compounds with ABCG2 block | compound autofluorescence 488/530 nm; hits give high values | fluorescence at 6.6 µM | 270 compounds, 30% hits;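 active means fluorescence beyond the plate control mean plus 3 SD, with a fluorescence-to-maximum score over 2, cut at about 25 in these data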
The depositor's hits bear a star; ? = inconclusive; · = no result given; + = active, no number. The list is not random: actives were taken first. Their share in the collection is about 0.99%.

SMILES	DDE Tn7 FP inh	ABCB1 block	ABCG2 block	Insulin prom up	DDE Tn6 FP inh	GRK2 aptamer HTS	ABCB1 confirm	ABCG2 confirm	IgMXP3 fluor	CCRF-Adr fluor
CN(C)c1ccc(/C=C2\SC(=O)N(CCc3nnc(N)s3)C2=O)cc1	-10	·	·	3.3*	0	2	·	·	·	·
O=C(CCCCCn1c(=S)[nH]c2ccc(Br)cc2c1=O)NCC1CCCO1 (centres undefined)	5	3	81*	0.75	-1	11	8	34	15*	72*
Cc1nc(Nc2ncc(C(=O)Nc3c(C)cccc3Cl)s2)cc(N2CCN(CCO)CC2)n1	-2	·	·	·	-14	·	·	·	·	·
CCN(CC)c1ccc(/C=C2/C(=O)c3ccc(C(=O)O)cc3C2=O)cc1	-8	140*	+	-0.19	-5	1	-46	-162	251*	169*
CN(C)C(=O)C1C2NC(=S)N(c3cccc(Cl)c3)C1(C)Oc1ccc(Cl)cc12 (centres undefined)	3	0	-1	3.5*	-1	0	·	·	·	·
Cc1nn(CCCC(=O)NCc2ccc(F)cc2)c(C)c1[N+](=O)[O-]	0	1	23	0.25	-1	0	·	·	·	·
O=C(O)c1cc(O)c2c(c1)[C@@H]([C@H]1c3cc(C(=O)O)cc(O)c3C(=O)c3c(O[C@@H]4O[C@H](CO)[C@@H](O)[C@H](O)[C@H]4O)cccc31)c1cccc(OC3O[C@H](CO)[C@@H](O)[C@H](O)[C@H]3O)c1C2=O (some centres undefined)	7	·	·	·	-5	97*	·	·	·	·
COc1cc(C(=O)N/N=C/c2ccc(OC)c(CN3CCN(c4ccc(F)cc4)CC3)c2)ccc1O	5	45*	16	0.05	0	0	64*	37	-2	-3.1
COc1cc(OC)cc(C(=O)Nc2cccc(NC(=O)c3ccccc3)c2)c1	2	·	·	·	-14	2	·	·	·	·
CCCCC(=O)Nc1ccc2c(c1)nc1n2CCSC1	2	1	3	3.2*	-1	1	·	·	·	·
CCCCCC(=O)Nc1ccc(S(=O)(=O)Nc2cc(OC)nc(OC)n2)cc1	8	·	·	·	-5	0	·	·	·	·
Cc1cc(/C=C(\C#N)C(=O)O)c(C)n1CC(C)C	1	+	+	0.67	1	1	-2	-5	40*	4.4
COc1ccc(CCNCC2C(Oc3ccc(Cl)cc3)C(=O)N2c2ccccc2C)cc1OC (centres undefined)	4	53*	19	·	-6	1	31	37	5.1	5.8
Cc1c(C#N)c(NC(=O)CCl)n(Cc2ccc(F)cc2)c1C	-2	45*	12	·	0	0	1	1	4.9	8.6
COc1ccc(/C=N/N2CCN(c3ccc(Cl)cc3)CC2)cc1	3	·	·	·	1	0	·	·	·	·
COc1ccc(C(=O)N[C@@H]2CC[C@@]34CCCN3C(=O)CCC[C@H]4[C@H]2C)cc1	4	·	·	·	1	·	·	·	·	·
Cc1ccc(-c2c(C(=O)NCc3ccc(F)cc3)oc(=O)c3ccccc23)cc1	-4	27	83*	0.98	-2	0	9	27	5.3	9.9
COCC(=O)Nc1nc(-c2ccc([N+](=O)[O-])cc2)cs1	0	1	16	-0.18	-1	1	·	·	·	·
COCCCNC(=O)c1oc(=O)c2ccccc2c1-c1ccc(C)cc1	5	·	·	·	-2	·	·	·	·	·
CCOc1ccc(-n2c(SCC(=O)Nc3ccc(S(=O)(=O)Nc4cc(C)nc(C)n4)cc3)nnc2-c2ccc(C)cc2)cc1	-2	·	·	·	6	·	·	·	·	·
CCN(CC)c1ccc(/C=c2\sc3nnc(-c4ccccc4Cl)n3c2=O)cc1	-4	60*	78	·	0	0	28	-54	202*	204*
O=C1C[C@@H](C(=O)Nc2ccc(Cl)cc2)[C@@H](c2ccccc2)O1	0	·	·	·	-6	·	·	·	·	·
C[C@H](O)[C@@H]1C(=O)N2CCc3c([nH]c4c(-c5ccc6c(c5)OCO6)cccc34)[C@@H]2C[C@@H]1N(C)C(=O)OCc1ccccc1	-4	·	·	·	-5	·	·	·	·	·
CCOc1ccc(OCc2cccc(C(=O)N/N=C/c3cccnc3)c2)cc1	-4	2	87*	-0.28	2	0	-2	22	4.2	3.2
COc1ccc(C(=O)N[C@H](C(=O)Nc2nc3c(s2)CCCC3)C(C)C)cc1	3	2	2	-0.6	0	0	·	·	·	·
SMILES	DDE Tn7 FP inh	ABCB1 block	ABCG2 block	Insulin prom up	DDE Tn6 FP inh	GRK2 aptamer HTS	ABCB1 confirm	ABCG2 confirm	IgMXP3 fluor	CCRF-Adr fluor
Cc1ccc(Cn2c(=O)c3ccccc3n3c(CCC(=O)NCCN4CCOCC4)nnc23)cc1	·	·	·	·	·	0	·	·	·	·
O=C(COC(=O)c1ccccc1Nc1ccccc1)c1ccccc1	-6	0	4	-0.69	-5	0	·	·	·	·
CC1CCN(C(=O)COC(=O)/C=C/c2ccco2)CC1	-6	·	·	·	1	51*	·	·	·	·
O=C(NC1CCCCN(Cc2cccc(C(F)(F)F)c2)C1=O)c1cccc(F)c1 (centres undefined)	-1	·	·	·	1	·	·	·	·	·
COC(=O)c1sc2cc([N+](=O)[O-])cc(SCC(C)C)c2c1N	1	61*	154*	?	3	0	-2	22	46*	112*
CC1=C2NC(N)=[N+](CC3CC3)C(Cc3ccccc3)[C@@H]2n2c(=O)n(-c3ccccc3)c(=O)n2C1 (some centres undefined)	-4	·	·	·	-7	·	·	·	·	·
N#CC1=C(N)Oc2n[nH]c(-c3ccccc3)c2C1c1cccc(OC(=O)N2CCOCC2)c1 (centres undefined)	2	0	23	0.77	-4	0	·	·	·	·
CN(C)c1ccc(/C=C2\SC(=S)N(Nc3ncc(C(F)(F)F)cc3Cl)C2=O)cc1	-11	187*	+	·	0	0	-171	-39	228*	391*
